Test results as given in the RNAGym collection of RNA variant scans (doi:10.1038/s41586-018-0170-7).

B1: tRNA (parent)
chain: GUUCCGUUGGCGUAAUGGUAACGCGUCUCCCUCCUAAGGAGAAGACUGCGGGUUCGAGUCCCGUACGGAACG

Variants of: B1
Assay: yeast fitness, log relative to wild type (ln ratio); higher = fitter; tRNA-Arg(CCU), competitive growth, 37 C, 1 M NaCl
Procedure, shortened: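 Fitness is the natural log of a genotype's generation count divided by that of the wild type. A combinatorial library of tRNA-Arg(CCU) variants sat on a HIS3 centromeric plasmid in BY4742 lacking the chromosomal gene, from two independent transformations. Pools grew 4 generations in SC-HIS at 30 °C, then ~6.5 generations (~26.5 h) in SC-HIS 1M NaCl at 37 °C, with three outputs per input. Generations came from OD-scaled log2 output/input frequency, inverse-variance weighted across replicates, with variants counted by 125 bp paired-end Illumina sequencing.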
For GUUCCAUUGGCGUAAUGGUAACGCGUUUCCCUCCUAAGGAGAAGACUGCGGGUUCGAGUCCCGUAUGGGUUG [G6A C27U C66U A69G A70U C71U], the “yeast fitness (ln)” value was -0.462.
For GUUCCAUUGGCGUAAUGGUAACGCGUUUCCCUCCUAAGGAGAAGAUUGCGGGUUCGAGUCCCGUAUGGAAUG [G6A C27U C46U C66U C71U], the “yeast fitness (ln)” value was -0.0799.
With GGUCCAUUGGCGUAAUGGUAACGCGUCUCCCUCCUAAGGAGACGAUUGCGGGUUCGAGUCCCGUACGGAAUG [U2G G6A A43C C46U C71U] the “yeast fitness (ln)” value was -0.151.
With GUUCCGUUGGCGUAAUGGUAACGCGUCUCCCUCCUAAGGAGACGAUUGCGGGUUCGAGUCCCGUAAGGGUCG [A43C C46U C66A A69G A70U] the “yeast fitness (ln)” value was -0.0398.
For GUUCCGUUGGCGUAAUGGUAACGCGUCUCCCUCCUAAGGAGACGAUUGCGGGUUCGAGUCCCGUAAGGGGCG [A43C C46U C66A A69G A70G], the “yeast fitness (ln)” value was -0.0183.
For GGUCCAUUGGCGUAAUGGUAACGCGUUUCCCUCCUAAGGAGAAGAUUGCGGGUUCGAGUCCCGUAUGGGUCG [U2G G6A C27U C46U C66U A69G A70U], the “yeast fitness (ln)” value was -0.0313.
In the case of GUUCCAUUGGCGUAAUGGUAACGCGUCUCCCUCCUAAGGAGAAGAUUGCGGGUUCGAGUCCCGUAAGGGUCG [G6A C46U C66A A69G A70U], the “yeast fitness (ln)” value is reported as -0.178.
With ACUCCGUUGGCGUAAUGGUAACGCGUUUCCCUCCUAAGGAGAAGAUUGCGGGUUCGAGUCCCGUACGGAAUG [G1A U2C C27U C46U C71U] the “yeast fitness (ln)” value was -0.147.
For AUUCCUUUGGCGUAAUGGUAACGCGUCUCCCUCCUAAGGAGACGACUGCGGGUUCGAGUCCCGUACGGGGCG [G1A G6U A43C A69G A70G], the “yeast fitness (ln)” value was -0.54.
In the case of GGUCCAUUGGCGUAAUGGUAACGCGUUUCCCUCCUAAGGAGAAGACUGCGGGUUCGAGUCCCGUAAGGAUUG [U2G G6A C27U C66A A70U C71U], the “yeast fitness (ln)” value is reported as -0.244.
In the case of ACUCCAUUGGCGUAAUGGUAACGCGUUUCCCUCCUAAGGAGACGAUUGCGGGUUCGAGUCCCGUACGGGUCG [G1A U2C G6A C27U A43C C46U A69G A70U], the “yeast fitness (ln)” value is reported as -0.132.
With GGUCCGUUGGCGUAAUGGUAACGCGUCUCCCUCCUAAGGAGACGAUUGCGGGUUCGAGUCCCGUACGGGUCG [U2G A43C C46U A69G A70U] the “yeast fitness (ln)” value was -0.00112.
In the case of GUUCCAUUGGCGUAAUGGUAACGCGUCUCCCUCCUAAGGAGACGACUGCGGGUUCGAGUCCCGUACGGAUUG [G6A A43C A70U C71U], the “yeast fitness (ln)” value is reported as -0.266.
In the case of ACUCCGUUGGCGUAAUGGUAACGCGUUUCCCUCCUAAGGAGAAGACUGCGGGUUCGAGUCCCGUACGGGAUG [G1A U2C C27U A69G C71U], the “yeast fitness (ln)” value is reported as -0.131.
With AUUCCGUUGGCGUAAUGGUAACGCGUUUCCCUCCUAAGGAGACGAUUGCGGGUUCGAGUCCCGUAUGGAGUG [G1A C27U A43C C46U C66U A70G C71U] the “yeast fitness (ln)” value was -0.299.
With ACUCCUUUGGCGUAAUGGUAACGCGUUUCCCUCCUAAGGAGACGACUGCGGGUUCGAGUCCCGUAAGGAGCG [G1A U2C G6U C27U A43C C66A A70G] the “yeast fitness (ln)” value was -0.299.
In the case of GGUCCGUUGGCGUAAUGGUAACGCGUUUCCCUCCUAAGGAGACGAUUGCGGGUUCGAGUCCCGUACGGGACG [U2G C27U A43C C46U A69G], the “yeast fitness (ln)” value is reported as -0.0569.
For GUUCCGUUGGCGUAAUGGUAACGCGUCUCCCUCCUAAGGAGACGACUGCGGGUUCGAGUCCCGUAUGGAGUG [A43C C66U A70G C71U], the “yeast fitness (ln)” value was -0.156.
With AUUCCUUUGGCGUAAUGGUAACGCGUUUCCCUCCUAAGGAGAAGAUUGCGGGUUCGAGUCCCGUAAGGAGUG [G1A G6U C27U C46U C66A A70G C71U] the “yeast fitness (ln)” value was -0.23.
With GGUCCAUUGGCGUAAUGGUAACGCGUCUCCCUCCUAAGGAGACGAUUGCGGGUUCGAGUCCCGUACGGGAUG [U2G G6A A43C C46U A69G C71U] the “yeast fitness (ln)” value was -0.206.
With GGUCCAUUGGCGUAAUGGUAACGCGUUUCCCUCCUAAGGAGAAGAUUGCGGGUUCGAGUCCCGUAUGGGAUG [U2G G6A C27U C46U C66U A69G C71U] the “yeast fitness (ln)” value was -0.277.
In the case of GGUCCUUUGGCGUAAUGGUAACGCGUUUCCCUCCUAAGGAGACGACUGCGGGUUCGAGUCCCGUAAGGAUUG [U2G G6U C27U A43C C66A A70U C71U], the “yeast fitness (ln)” value is reported as -0.445.
For GCUCCGUUGGCGUAAUGGUAACGCGUUUCCCUCCUAAGGAGAAGACUGCGGGUUCGAGUCCCGUAAGGGUCG [U2C C27U C66A A69G A70U], the “yeast fitness (ln)” value was -0.119.
With GGUCCUUUGGCGUAAUGGUAACGCGUCUCCCUCCUAAGGAGAAGACUGCGGGUUCGAGUCCCGUAAGGAAUG [U2G G6U C66A C71U] the “yeast fitness (ln)” value was -0.108.
With AUUCCGUUGGCGUAAUGGUAACGCGUCUCCCUCCUAAGGAGAAGAUUGCGGGUUCGAGUCCCGUAAGGGUUG [G1A C46U C66A A69G A70U C71U] the “yeast fitness (ln)” value was -0.331.
In the case of GGUCCUUUGGCGUAAUGGUAACGCGUUUCCCUCCUAAGGAGACGAUUGCGGGUUCGAGUCCCGUAAGGAACG [U2G G6U C27U A43C C46U C66A], the “yeast fitness (ln)” value is reported as -0.0517.
In the case of GGUCCUUUGGCGUAAUGGUAACGCGUCUCCCUCCUAAGGAGACGACUGCGGGUUCGAGUCCCGUACGGGGCG [U2G G6U A43C A69G A70G], the “yeast fitness (ln)” value is reported as -0.237.
In the case of AGUCCGUUGGCGUAAUGGUAACGCGUUUCCCUCCUAAGGAGAAGACUGCGGGUUCGAGUCCCGUAAGGAAUG [G1A U2G C27U C66A C71U], the “yeast fitness (ln)” value is reported as -0.147.
For AGUCCAUUGGCGUAAUGGUAACGCGUCUCCCUCCUAAGGAGAAGACUGCGGGUUCGAGUCCCGUAUGGGGUG [G1A U2G G6A C66U A69G A70G C71U], the “yeast fitness (ln)” value was -0.366.
For AGUCCUUUGGCGUAAUGGUAACGCGUUUCCCUCCUAAGGAGAAGACUGCGGGUUCGAGUCCCGUAUGGAGCG [G1A U2G G6U C27U C66U A70G], the “yeast fitness (ln)” value was -0.357.
In the case of GGUCCGUUGGCGUAAUGGUAACGCGUCUCCCUCCUAAGGAGAAGACUGCGGGUUCGAGUCCCGUAUGGAAUG [U2G C66U C71U], the “yeast fitness (ln)” value is reported as -0.181.
In the case of GCUCCAUUGGCGUAAUGGUAACGCGUCUCCCUCCUAAGGAGAAGACUGCGGGUUCGAGUCCCGUACGGGUUG [U2C G6A A69G A70U C71U], the “yeast fitness (ln)” value is reported as -0.174.
For GCUCCUUUGGCGUAAUGGUAACGCGUUUCCCUCCUAAGGAGAAGAUUGCGGGUUCGAGUCCCGUAAGGGGCG [U2C G6U C27U C46U C66A A69G A70G], the “yeast fitness (ln)” value was -0.035.
For GCUCCUUUGGCGUAAUGGUAACGCGUUUCCCUCCUAAGGAGAAGAUUGCGGGUUCGAGUCCCGUAAGGGUCG [U2C G6U C27U C46U C66A A69G A70U], the “yeast fitness (ln)” value was -0.114.
In the case of GUUCCUUUGGCGUAAUGGUAACGCGUCUCCCUCCUAAGGAGACGAUUGCGGGUUCGAGUCCCGUACGGGAUG [G6U A43C C46U A69G C71U], the “yeast fitness (ln)” value is reported as -0.234.
In the case of AUUCCUUUGGCGUAAUGGUAACGCGUCUCCCUCCUAAGGAGAAGACUGCGGGUUCGAGUCCCGUAUGGAUCG [G1A G6U C66U A70U], the “yeast fitness (ln)” value is reported as -0.154.
With GCUCCAUUGGCGUAAUGGUAACGCGUCUCCCUCCUAAGGAGACGACUGCGGGUUCGAGUCCCGUACGGGAUG [U2C G6A A43C A69G C71U] the “yeast fitness (ln)” value was -0.179.
With AUUCCGUUGGCGUAAUGGUAACGCGUUUCCCUCCUAAGGAGACGAUUGCGGGUUCGAGUCCCGUAAGGGUCG [G1A C27U A43C C46U C66A A69G A70U] the “yeast fitness (ln)” value was -0.352.
